Experimental data from ChEMBL document CHEMBL1150672, “Chemical transformations on botryane skeleton. Effect on the cytotoxic activity” (J Nat Prod, 2003).
Converted amounts (≈) assume the structure as drawn.

Tests used:
[1] = Cytotoxicity against HUVEC after 24 hrs by MTT assay; type: cell-based; conditions: human, read-out: ID50
Procedure, shortened: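 Primary HUVEC from newborns, grown in DMEM/medium 199 with 20% FCS, 10 mM HEPES, heparin and ECGS at 37 °C, 5% CO2. Cells were seeded at 4 or 8×10^3/well and attached overnight. Compounds were added from methanol solutions diluted in medium, with a methanol blank, for 24 h in duplicate. MTT (5 mg/mL stock) was added for 4 h, formazan dissolved in DMSO, and A550 read.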

[2] = Cytotoxicity against human Hs 578T cells after 24 hrs by MTT assay; type: functional; conditions: read-out: ID50 (the source's name)
Procedure, shortened: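 Hs578T cells (ATCC) were maintained in DMEM with 10% FCS, 1% glutamine and 10 μg/mL insulin. Cells were seeded at 4 or 8×10^3/well and allowed to adhere overnight at 37 °C. They were exposed 24 h, in duplicate, to compounds in methanol diluted with medium, with a methanol blank. MTT (5 mg/mL stock) was added for 4 h, formazan dissolved in DMSO, and A550 measured.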

[3] = Cytotoxicity against human U87MG cells after 24 hrs by MTT assay; type: functional, U-87MG ATCC; conditions: U-87 MG, read-out: ID50 (the source's name)
Procedure, shortened: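 U87-MG glioblastoma cells (ATCC) were grown in MEM with 10% FCS, 1% sodium pyruvate and 1% nonessential amino acids. Cells were seeded at 4 or 8×10^3/well and adhered overnight at 37 °C. They were exposed 24 h, in duplicate, to methanol-dissolved compounds diluted in medium, with a methanol blank. MTT (5 mg/mL stock) was added for 4 h, formazan dissolved in DMSO, and absorbance read at 550 nm.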

[4] = Cytotoxicity against human IMR90 cells after 24 hrs by MTT assay; type: cell-based, IMR-90; conditions: read-out: ID50
Procedure, shortened: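 IMR-90 embryonic fibroblasts (ATCC) were grown in DMEM with 10% FCS and 1% glutamine at 37 °C, 5% CO2. Cells were plated at 4 or 8×10^3/well and attached overnight. They were treated 24 h, in duplicate, with compounds from methanol stocks diluted in medium, with a methanol blank. MTT (5 mg/mL stock) was added for 4 h, formazan dissolved in DMSO, and read at 550 nm.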

[5] = tested on: MDA-MB-231; experiment: Cytotoxicity against human MDA-MB-231 cells after 24 hrs by MTT assay; type: functional; conditions: MDA-MB-231, 24 h, read-out: ID50 (the source's name)
Procedure, shortened: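 MDA-MB-231 cells (ATCC) were cultured in Leibovitz's L-15 with 10% FCS. Cells were seeded at 4 or 8×10^3/well and attached overnight at 37 °C. Compounds dissolved in methanol and diluted in medium were added for 24 h in duplicate, with a methanol blank. MTT (5 mg/mL stock) was added for 4 h, formazan taken up in DMSO, and A550 recorded.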

[6] = tested on: HT-1080; experiment: Cytotoxicity against human HT1080 cells after 24 hrs by MTT assay; type: functional; conditions: HT-1080, 24 h, read-out: ID50 (the source's name)
Procedure, shortened: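 HT-1080 cells (ATCC) were kept in DMEM with 10% FCS, 1% glutamine and 1% vitamins at 37 °C, 5% CO2. Cells were seeded at 4 or 8×10^3/well and attached overnight, then exposed for 24 h in duplicate to methanol-dissolved compounds diluted in medium, with a methanol blank. MTT (5 mg/mL stock) was given for 4 h, formazan solubilized in DMSO, and absorbance read at 550 nm.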

Compound | CC50 at 24 h [1] [µg/mL] | IC50 [2] [µg/mL] | IC50 [3] [µg/mL] | CC50 at 24 h [4] [µg/mL] | IC50 [5] [µg/mL] | IC50 [6] [µg/mL]
COC(=O)[C@@]1(C)CC(C)(C)[C@@H]2[C@@H](OC(C)=O)C[C@@H](C)[C@H](C=O)[C@@]21O [METHYL ACETYLBOTRYALOATE] | > 10 | > 10 | > 10 | > 10 | > 10 | > 10
CC(=O)O[C@H]1C[C@@H](C)[C@@H]2[C@@H](O)OC[C@@]3(C)CC(C)(C)[C@H]1[C@]23O [DIHYDROBOTRYDIAL] | > 10 | > 10 | > 10 | > 10 | > 10 | > 10
Cc1ccc2c(c1CO)[C@@](C)(CO)C[C@@]2(C)CO | > 10 | > 10 | > 10 | > 10 | > 10 | > 10
CC(=O)O[C@H]1C[C@@H](C)[C@@H]2[C@H](O)OC[C@@]3(C)CC(C)(C)[C@H]1[C@]23O | > 10 | > 10 | > 10 | > 10 | > 10 | > 10
CC(=O)O[C@H]1C[C@@H](C)[C@@H]2C(=O)OC[C@@]3(C)CC(C)(C)[C@H]1[C@]23O | > 10 | > 10 | > 10 | > 10 | > 10 | > 10
CC(=O)O[C@H]1C[C@@H](C)[C@H](CO)C2=C1C(C)(C)C[C@]2(C)CO | > 10 | > 10 | > 10 | > 10 | > 10 | > 10
CC(=O)O[C@H]1C[C@@H](C)[C@@H]2[C@@H](O)[C@H](O)[C@@]3(C)CC(C)(C)[C@H]1[C@]23O | > 10 | > 10 | > 10 | > 10 | > 10 | > 10
CC(=O)O[C@H]1C[C@@H](C)C(C=O)=C2[C@@H]1C(C)(C)C[C@]2(C)CO [BOTRYENALOL] | > 10 | > 10 | > 10 | > 10 | > 10 | > 10
C=CC1=C(/C(=C\C)CO)[C@@](C)(CO)CC1(C)C [SECOBOTRYTRIENDIOL] | > 10 | > 10 | > 10 | > 10 | > 10 | > 10
CC(=O)O[C@H]1C[C@@H](C)[C@@H]2COC[C@@]3(C)CC(C)(C)[C@H]1[C@]23O | > 10 | > 10 | > 10 | > 10 | > 10 | > 10
CC(=O)O[C@H]1C[C@@H](C)[C@H](C(=O)O)[C@@]2(O)[C@@H]1C(C)(C)C[C@]2(C)C=O | > 10 | > 10 | > 10 | > 10 | > 10 | > 10
CC(=O)O[C@H]1C[C@@H](C)[C@H](C=O)[C@]2(O)[C@@H]1C(C)(C)C[C@@]2(C)C=O | 5 (≈ 16.1 µM) | 1 (≈ 3.22 µM) | 1 (≈ 3.22 µM) | 10 (≈ 32.2 µM) | 0.1 (≈ 0.322 µM) | 5 (≈ 16.1 µM)
CC(=O)O[C@H]1C[C@@H](C)[C@H](C(=O)O)[C@@]2(O)[C@@H]1C(C)(C)C[C@]2(C)C(=O)O [BOTRYDIOIC ACID] | > 10 | > 10 | > 10 | > 10 | > 10 | > 10
CC(=O)O[C@H]1C[C@@H](C)[C@H](C(=O)O)[C@@]2(O)[C@@H]1C(C)(C)C[C@]2(C)CO [BOTRYOLOIC ACID] | > 10 | > 10 | > 10 | > 10 | > 10 | > 10
CC(=O)O[C@H]1C[C@@H](C)C(C=O)=C2[C@@H]1C(C)(C)C[C@]2(C)C=O [BOTRYENEDIAL] | 10 (≈ 34.2 µM) | 10 (≈ 34.2 µM) | 10 (≈ 34.2 µM) | > 10 | 10 (≈ 34.2 µM) | 10 (≈ 34.2 µM)
CC(=O)O[C@H]1C[C@@H](C)[C@@H]2COC(C)(C)OC[C@@]3(C)CC(C)(C)[C@H]1[C@]23O | > 10 | > 10 | > 10 | > 10 | > 10 | > 10
COC(=O)[C@@]1(C)CC(C)(C)[C@@H]2[C@@H](O)C[C@@H](C)[C@H](C=O)[C@@]21O [METHYL BOTRYALOATE] | > 10 | > 10 | > 10 | > 10 | > 10 | > 10
CC(=O)O[C@H]1C[C@@H](C)[C@@H]2COC(=O)[C@@]3(C)CC(C)(C)[C@H]1[C@]23O | > 10 | > 10 | > 10 | > 10 | > 10 | > 10
CC(=O)O[C@H]1C[C@@H](C)[C@H](CO)[C@@]2(O)[C@@H]1C(C)(C)C[C@]2(C)CO [BOTRYDIOL] | > 10 | > 10 | > 10 | > 10 | > 10 | > 10
CC(=O)O[C@H]1C[C@@H](C)[C@@H](C=O)[C@@]2(O)[C@@H]1C(C)(C)C[C@]2(C)C=O | 10 (≈ 32.2 µM) | 5 (≈ 16.1 µM) | 5 (≈ 16.1 µM) | 10 (≈ 32.2 µM) | 1 (≈ 3.22 µM) | 10 (≈ 32.2 µM)
C[C@@H]1C[C@H](O)[C@H]2C(C)(C)C[C@]3(C)COC[C@@H]1[C@@]23O | > 10 | > 10 | > 10 | > 10 | > 10 | > 10
CC(=O)O[C@H]1C[C@@H](C)[C@H](C=O)[C@@]2(O)[C@@H]1C(C)(C)C[C@]2(C)C=O [BOTRYDIAL] | 1 (≈ 3.22 µM) | 1 (≈ 3.22 µM) | 1 (≈ 3.22 µM) | 10 (≈ 32.2 µM) | 1 (≈ 3.22 µM) | 1 (≈ 3.22 µM)
COC(=O)[C@@]1(C)CC(C)(C)[C@H]2C1=C(C=O)[C@H](C)C[C@@H]2O [METHYL BOTRYENALOATE] | > 10 | > 10 | > 10 | > 10 | > 10 | > 10
COC(=O)[C@H]1[C@H](C)C[C@H](OC(C)=O)[C@H]2C(C)(C)C[C@](C)(C(=O)OC)[C@@]12O [DIMETHYL BOTRYDIOATE] | > 10 | > 10 | > 10 | > 10 | > 10 | > 10
CC1(C)C[C@](C)(CO)c2c1ccc(CO)c2CO | > 10 | > 10 | > 10 | > 10 | > 10 | > 10
C[C@@H]1CC=C2C(=C1C=O)[C@@](C)(C=O)CC2(C)C | 1 (≈ 4.3 µM) | 1 (≈ 4.3 µM) | 1 (≈ 4.3 µM) | 1 (≈ 4.3 µM) | 0.1 (≈ 0.43 µM) | 1 (≈ 4.3 µM)
Cc1ccc2c(c1C=O)[C@@](C)(C=O)CC2(C)C | 5 (≈ 21.7 µM) | 1 (≈ 4.34 µM) | 5 (≈ 21.7 µM) | 10 (≈ 43.4 µM) | 10 (≈ 43.4 µM) | 1 (≈ 4.34 µM)
